Screening results deposited in PubChem by several laboratories.
Rows were chosen to be rich in hits. Some 1.8% of all compounds tested hit in one or more screens of this group.
core dimer inh: blocks dimerization of HCV core protein | TR-FRET GST/Flag-core106 dimerization, 1536-well | inhibition, % at 5 µM | 300,000 compounds, 0.33% hits | AID 1899;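 active = inhibition above the mean of all tested compounds plus 3 SD, set per screening campaign, cut at about 45% in these data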
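Material: Tagged HCV core106 pair (GST and Flag) | Amount: GST-core106 13.5 nM, Flag-core106 17 nM | Medium: KF-containing HEPES buffer, pH 7.45, DTT, CHAPS, BSA | Reagent: Eu donor and XL665 acceptor anti-tag antibodies | Schedule: 4 h at 22.5 °C | Technique: Time-resolved FRET, ex 340 nm, em 617 and 671 nm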
UBC9 SUMO inh: SUMOylation inhibition; P63279; HTRF SUMOylation assay, SAE1/SAE2 + UBC9, in vitro; inhibition, % at 35 µM; 290,000 compounds, 0.36% hits; AID 2006; in the data active = inhibition above about 50%, passing the limit was not always enough; inconclusive = no clear call, values can overlap the other calls
Target sequence (P63279 whole entry, looked up): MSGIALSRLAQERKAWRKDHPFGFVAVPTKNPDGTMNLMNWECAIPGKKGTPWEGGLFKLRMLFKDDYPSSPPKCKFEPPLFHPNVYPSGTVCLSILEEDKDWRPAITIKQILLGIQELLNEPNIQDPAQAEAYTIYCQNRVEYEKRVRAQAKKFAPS
PABP FP inh: PABP-poly(A) binding inhibition | 290,000 compounds, 1% hits | calls only at 35 µM | P11940 | AID 2014 | PABP-poly(A) RNA binding, fluorescence polarization;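 note: calls also rest on retests at 20 µM and on dose response follow-up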
eIF4H inh: inhibitors of RNA binding by human eIF4H; Q15056; eIF4H fluorescence polarization binding assay; inhibition, % at 35 µM; 290,000 compounds, 0.94% hits; AID 2012;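 note: calls also rest on retests at 20 µM and on dose response follow-up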
eIF4E-4G inh: inhibitors of eIF4E and eIF4G interaction in translation initiation. P63073+Q04637. TR-FRET eIF4E-eIF4GI(517-606) binding, 2 h. inhibition, % at 21.7 µM. 220,000 compounds, 0.37% hits. AID 782;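 active = inhibition above about 30%, limit read from the data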
MLLE-PAM2 inh: inhibitors of microRNA-mediated deadenylation, human PABP1 MLLE binding; P11940; GST-MLLE / FITC-PAM2 fluorescence polarization; inhibition, % at 20 µM; 360,000 compounds, 0.36% hits; AID 588489; in the data active = inhibition above about 35%, passing the limit was not always enough
Each line names hits and unclear results; the compound was inactive in the other large screens; [ ] = another dose, or the depositor's remark. Unless noted, the rule behind the calls is not given here.

CCC(C)(C)n1nnnc1CN(Cc1ccco1)Cc1cc2cc3c(cc2[nH]c1=O)OCO3	MLLE-PAM2 inh 40 (no result: eIF4E-4G inh)
Cc1cc(SCC(=O)NC(=O)NCc2ccco2)nc2c(C)cccc12	core dimer inh 48.3, PABP FP inh active, eIF4H inh 51.1
CCCCCCC1NC(C(=O)O)CS1 (stereo not drawn)	MLLE-PAM2 inh 38 (no result: eIF4E-4G inh)
COCCn1c(Cc2ccccc2)nnc1SCC(=O)NC1CC1	none (no result: eIF4E-4G inh)
Cc1ccc(C)c(NC(=O)Cc2nc(CNCC(C)C)cs2)c1	none (no result: eIF4E-4G inh)
COc1cc(/C=N/NC(=O)C(=O)NCc2ccco2)cc(Cl)c1O	PABP FP inh active, eIF4H inh inconclusive
CCOC(=O)c1sc(=S)n(-c2ccccc2)c1SC	none
COC(=O)C(C)N1C(=O)S/C(=C\c2ccc(-c3ccc(C(=O)O)cc3C)o2)C1=O (stereo not drawn)	PABP FP inh active, eIF4H inh 52 (no result: eIF4E-4G inh)
N#Cc1c(NC(=O)CSc2ncnc3sccc23)oc(-c2ccco2)c1-c1ccco1	core dimer inh 50, PABP FP inh inconclusive, eIF4H inh inconclusive (no result: UBC9 SUMO inh)
CCc1ccc(OCc2ccc(C(=O)OC)o2)cc1	none (no result: eIF4E-4G inh)
Cc1ccc(NC(=O)CN2C(=O)N/C(=C\c3cccn3-c3cccc(C(=O)O)c3)C2=O)cc1	PABP FP inh active, eIF4H inh 99 (no result: core dimer inh)
O=C(NNC(=O)c1cc2cc(Br)ccc2oc1=O)c1ccc(O)cc1O	PABP FP inh active, eIF4H inh 85.4
O=c1[nH]c(CSc2ccccn2)nc2c1oc1ccccc12	none
CCN(CCO)c1ncnc2c1sc1nc(C(C)C)c3c(c12)CC(C)(C)OC3	none
Cc1ccc(NC(=S)Nc2cccc3cnccc23)c(C)c1	UBC9 SUMO inh 97
COc1ccc(-n2c(NC(=O)c3ccco3)c(C#N)c3nc4ccccc4nc32)cc1	none
CCOC(=O)c1sc(NC(=O)CN2CCN(c3ccccc3)CC2)nc1C	none (no result: eIF4E-4G inh)
O=C(Cc1cccc2ccccc12)N/N=C/c1ccc(OC(=O)/C=C/c2ccco2)cc1	core dimer inh 65
CCCCNC(=O)/C(=C\c1ccc([N+](=O)[O-])o1)NC(=O)c1ccccc1	PABP FP inh inconclusive, eIF4H inh inconclusive
O=C(N/N=C/C=C/c1ccco1)c1cccnc1	PABP FP inh active, eIF4H inh 64
COC(=O)C1C(O)=C(C=Nc2ccccc2)C(=O)CC1(C)C (stereo not drawn)	none
COCc1cc(=O)[nH]c(SCCS(=O)(=O)c2ccc(Cl)cc2Cl)n1	MLLE-PAM2 inh 38
Cc1cccc2cc3c(N)c(C#N)sc3nc12	none
O=C(N/N=C\c1ccco1)c1cncc(Br)c1	none (no result: MLLE-PAM2 inh)
O=C(c1ccco1)[C@@H]1[C@@H]2C(=O)N(c3ccc(Br)cc3)C(=O)[C@@H]2C2c3ccccc3C=CN21 (stereo partly drawn)	none (no result: core dimer inh, eIF4E-4G inh)
Cc1cc(=O)[nH]c(SCC(=O)OCc2ccccc2)c1C#N	none
Cc1cc(Oc2ccc(N)cn2)ccc1Cl	PABP FP inh active, eIF4H inh inconclusive
Cc1n[nH]c(=O)n1-c1cccc(C(F)(F)F)c1	none
O=C(N/N=C/C=C\c1ccco1)c1cccnc1	PABP FP inh active, eIF4H inh 62
COC(=O)c1ncccc1SC	none
CCn1cc(C(=O)OCC(=O)c2cc(C)n(-c3ccccc3)c2C)c(=O)c2ccc(C)nc21	none
Cc1ccc(/C=N/NC(=O)Cn2cnc3ccccc32)cc1	PABP FP inh active, eIF4H inh 89
CCNC(=O)CSc1ncnc2sccc12	core dimer inh 58
COc1ccccc1NS(=O)(=O)c1cc(NC(=O)c2ccc(NC(C)=O)cc2)ccc1N1CCOCC1	none (no result: core dimer inh, UBC9 SUMO inh, PABP FP inh, eIF4H inh, eIF4E-4G inh)
Cc1cc(C(C)(C)C)cc(C)c1CCNC(=O)c1ccc[n+]([O-])c1	none (no result: eIF4E-4G inh)
O=C(O)CCN1C(=O)C(=C2CCCCCC2)SC1=S	MLLE-PAM2 inh 45
Cc1ccc(-n2c(C)cc(/C=N/Nc3ccc([N+](=O)[O-])cn3)c2C)cc1	eIF4E-4G inh 34.7[fluorescence artefact?]
O=C1C2C3C=CC(C4CC34)C2C(=O)N1/N=C/c1ccc(-c2ccc(F)cc2[N+](=O)[O-])o1 (stereo not drawn)	none
O=C(CSc1nnc(-c2ccco2)o1)c1ccccc1Cl	none
CCN(CC(=O)Nc1c(F)cccc1F)C(=O)CSCc1c(C)noc1C	none (no result: UBC9 SUMO inh, PABP FP inh, eIF4H inh, eIF4E-4G inh)
CCOc1ccccc1N(C(=O)c1snc(C(N)=O)c1N)C(C(=O)NC1CCCC1)c1cccs1 (stereo not drawn)	MLLE-PAM2 inh 59 (no result: eIF4E-4G inh)
Cc1ccc(-c2cc(-c3ccccc3)c3c(N)c(S(C)(=O)=O)sc3n2)cc1	PABP FP inh active, eIF4H inh 105
Cc1cccc(Nc2sc(C(=O)c3cc4cc(Cl)ccc4o3)c(N)c2C#N)c1	none
CCN(CCO)c1nc(SC)nc2c1sc1nc(-c3ccco3)c3c(c12)CCC3	core dimer inh 80, PABP FP inh active, eIF4H inh 85
CCc1nnc(NC(=O)CSc2ccc(-c3ccco3)nn2)s1	PABP FP inh active, eIF4H inh 95
O=C(N/N=C1\C/C(=N\NC(=O)c2ccncc2)c2ccccc21)c1ccncc1	UBC9 SUMO inh 52, PABP FP inh inconclusive
COc1ccc(NC(=O)N2CCCC2C(=O)Nc2ccc(C)cc2C)cc1 (stereo not drawn)	none (no result: eIF4E-4G inh)
Cc1noc(C)c1NC(=O)Nc1ccc2c(c1)C(=O)N([C@H](C)CO)C[C@H](C)[C@@H](CN(C)C(=O)Nc1ccc3c(c1)OCO3)O2	none (no result: core dimer inh, UBC9 SUMO inh, PABP FP inh, eIF4H inh, eIF4E-4G inh)
O=C(Cc1c(Cl)cccc1Cl)N1CCN(S(=O)(=O)c2cccs2)CC1	none (no result: core dimer inh, UBC9 SUMO inh, PABP FP inh, eIF4H inh, eIF4E-4G inh)
CCOc1ccc(OCC)c(-c2c(=O)n(OCc3ccc(C(C)(C)C)cc3)c3ccccc3[n+]2[O-])c1	none
Nc1cccnc1Sc1cccc(Cl)c1	MLLE-PAM2 inh 38
COc1ccc2c(c1)Cc1sc(NC(=O)c3cccnc3)nc1-2	UBC9 SUMO inh 89.8
CS(=O)(=O)c1sc2nc(-c3cccs3)cc(-c3ccccc3)c2c1N	core dimer inh 51, PABP FP inh inconclusive, eIF4H inh inconclusive
CCOC(=O)c1c(-c2ccccc2)csc1NC(=O)/C(C#N)=C/c1ccc(OC)c(OC)c1	none
O=C(COC(=O)c1cc(=O)[nH]c2ccccc12)Nc1nc(-c2ccc(F)cc2)cs1	none (no result: core dimer inh, UBC9 SUMO inh, PABP FP inh, eIF4H inh, eIF4E-4G inh)
CCCCC(CC)Cn1c2nc3ccccc3nc2c2c(=N)oc(C)nc21 (stereo not drawn)	none (no result: core dimer inh, MLLE-PAM2 inh)
O=C(Nc1cccnc1)c1cc2c(ccc3ccccc32)o1	eIF4E-4G inh 76
CN1/C(=C\C=C(/C#N)C(=O)Nc2ccccc2F)C(C)(C)c2ccccc21	PABP FP inh active
CSc1nc(NCCOCCO)c2sc3nc(-c4ccco4)c4c(c3c2n1)CCC4	core dimer inh 87, PABP FP inh active, eIF4H inh 94
CCn1c(SCc2nc3sc(C(=O)O)c(C)c3c(=O)[nH]2)nc2ccccc21	UBC9 SUMO inh 55, PABP FP inh active, eIF4H inh 83
CCCCCC#CCC#CCC#CCC#CCCCC(=O)O	core dimer inh 53.8, UBC9 SUMO inh 58.2, eIF4H inh 84.8, eIF4E-4G inh 36.5 (no result: MLLE-PAM2 inh)
CCC(C)N(C(=O)CSc1nnc(COc2ccccc2F)n1N)C1CCS(=O)(=O)C1 (stereo not drawn)	none (no result: UBC9 SUMO inh, PABP FP inh, eIF4H inh, eIF4E-4G inh)
O=C(CSc1cccc(C(F)(F)F)c1)NC(=O)NCc1ccco1	core dimer inh 50.6
